Assay outcomes from PubChem.
This excerpt belongs to a sample that is enriched for hits.
T cruzi intra – inhibitors of intracellular Trypanosoma cruzi; intracellular Trypanosoma cruzi in host cells, plate reader; activity score (inhibition), % at 5.01 µM; hit rate 4.9% among 22,000; in the data active = activity score above about 55%;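 also: parasites and compound incubated about four days before reading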
INS-1E ATP HTS – rescue of cytokine-induced death in INS-1E beta cells. INS-1E cytokine-induced death, ATP luminescence, 48 h; normalised: neutral wells 0, positive control 100. protection from cytokine-induced ATP loss, % at 10 µM. hit rate 0.1% among 20,000;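 active = mean replicate protection from cytokine-induced ATP loss at least 50% and at least 75% of replicates each reaching 50%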
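Assay system – rat INS-1E insulinoma cell line · Quantity – 8000 cells per well · Buffer or medium – RPMI without phenol red, 5% FBS · Schedule – 48 h co-treatment, 10 min post-lysis read · Technique – luminescent ATP assay (CellTiter-Glo)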
YB-1 expr inh – YB-1 expression inhibition | U2OS, qRT-PCR YB-1 vs CDIP delta delta Cp, 16 h; active compounds read high; zero = DMSO, each unit about twofold | delta delta Cp (YB-1 minus CDIP) (concentration not given with the values) | hit rate 0.37% among 30,000 | AID 434959;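 active = delta delta Cp rounded down to an integer at or above 3, about 3 SD of DMSO wells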;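 also: higher means less YB-1 transcript or more CDIP transcript relative to DMSO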
Numbers stand for hits; n = inactive; u = inconclusive; x = not tested or not shown.

SMILES | T cruzi intra | INS-1E ATP HTS | YB-1 expr inh
O=C1/C(=C/c2ccc(O)cc2)SC(=S)N1CCc1ccccc1 | x | x | n
C[C@@H]1CN([C@H](C)CO)C(=O)c2cccc(NS(=O)(=O)c3ccccc3)c2O[C@@H]1CN(C)Cc1ccc(-c2ccccc2)cc1 | n | n | n
C[C@@H]1CN([C@H](C)CO)C(=O)Cc2cc(NS(=O)(=O)c3ccccc3)ccc2O[C@@H]1CN(C)Cc1ccc(Oc2ccccc2)cc1 | 71.0 | n | n
COc1ccc(NC(=O)Nc2ccc3c(c2)CC(=O)N([C@H](C)CO)C[C@@H](C)[C@@H](CN(C)Cc2ccc(Oc4ccccc4)cc2)O3)cc1 | 71.7 | n | n
Cc1ccc(S(=O)(=O)Nc2cccc3c2O[C@@H](CN(C)Cc2ccc(Oc4ccccc4)cc2)[C@H](C)CN([C@@H](C)CO)C3=O)cc1 | n | n | n
N[C@@H](CO)CSCc1ccccc1 | x | x | n
Cc1ccc(S(=O)(=O)Nc2ccc3c(c2)CC(=O)N([C@@H](C)CO)C[C@H](C)[C@H](CN(C)Cc2ccc(Oc4ccccc4)cc2)O3)cc1 | n | n | n
C[C@H]1CN([C@@H](C)CO)C(=O)c2cc(NS(=O)(=O)c3ccccc3)ccc2O[C@@H]1CN(C)Cc1ccc(Cl)c(Cl)c1 | 62 | n | n
C/C=C(\C)C(=O)O[C@@H]1C(C)=C2[C@H]3OC(=O)[C@](C)(O)[C@]3(O)[C@H](OC(=O)C(C)CC)C[C@@](C)(OC(C)=O)[C@@H]2[C@H]1OC(=O)CCCCCCC (some centres undefined) | x | x | n
O=C(CCCCc1ccc(O)cc1)CCc1ccc(O)cc1 | x | x | n
C[C@H](CO)N1C[C@H](C)[C@H](CN(C)Cc2cccc(C(F)(F)F)c2)Oc2ncc(-c3ccccc3)cc2C1=O | n | x | n
C[C@@H]1CN([C@H](C)CO)C(=O)Cc2cc(NC(=O)Nc3ccc4c(c3)OCO4)ccc2O[C@H]1CN(C)CC1CCCCC1 | 64 | n | n
C[C@@H]1CN([C@@H](C)CO)C(=O)c2cccc(NC(=O)Nc3ccc(C(F)(F)F)cc3)c2O[C@@H]1CN(C)S(=O)(=O)c1ccc(Cl)cc1 | 70 | n | n
C[C@H](CO)N1C[C@H](C)[C@H](CN(C)Cc2ccc(C(=O)Nc3ccccc3N)cc2)Oc2ccc(NS(=O)(=O)c3ccc(F)cc3)cc2CC1=O | 64.4 | u | n
N#CSCC(=O)C12CC3CC(CC(C3)C1)C2 | x | x | n
C[C@@H]1CN([C@@H](C)CO)C(=O)c2cccc(NS(=O)(=O)c3ccccc3)c2O[C@@H]1CN(C)Cc1ccc(-c2ccccc2)cc1 | 87.3 | n | n
C=CCNC(=O)CSc1nccc(-c2sc3sc(Br)c(C)c3c2C)n1 | x | x | n
C[C@@H]1O[C@@H](O[C@H]2[C@H](O[C@H]3CC[C@@]4(C)C(CC[C@]5(C)C4CC=C4C6CC(C)(C)CC[C@]6(C(=O)O[C@@H]6O[C@H](CO[C@@H]7O[C@H](CO)[C@@H](O[C@@H]8O[C@@H](C)[C@H](O)[C@@H](O)[C@H]8O)[C@H](O)[C@H]7O)[C@@H](O)[C@H](O)[C@H]6O)CC[C@]45C)[C@]3(C)CO)OC[C@H](O)[C@@H]2O)[C@H](O)[C@H](O)[C@H]1O (some centres undefined) | x | x | n
CN(C)C(=O)c1cccc2c1-c1ccccc1C2=O | x | x | n
O=S(=O)(NCC1CCN(Cc2ccc(OCCO)cc2)CC1)c1cc(C(F)(F)F)ccc1Cl | x | x | n
C[C@@H]1CCCCO[C@@H](CN(C)C(=O)C2CCCCC2)[C@@H](C)CN([C@H](C)CO)C(=O)c2cc(NC(=O)Nc3ccccc3)ccc2O1 | n | n | n
O=S(=O)(NC(c1ccccc1)c1ccccc1)c1ccccc1 | x | x | n
CSc1sc(-c2ccn[nH]2)c(-c2ccco2)c1C#N | x | x | n
C[C@H]1CN([C@@H](C)CO)C(=O)c2cccc(NC(=O)c3ccncc3)c2O[C@H]1CN(C)CC1CC1 | n | n | n
C[C@H](CO)N1C[C@H](C)[C@H](CN(C)Cc2ccc(C(=O)Nc3ccccc3N)cc2)Oc2c(NS(=O)(=O)c3ccc(Cl)cc3)cccc2C1=O | n | n | n
C[C@H](CO)N1C[C@H](C)[C@H](CN(C)Cc2ccccc2)Oc2c(NC(=O)c3ccc(-c4nccs4)cc3)cccc2C1=O | n | n | n
COc1ccc(CN(C)C[C@@H]2Oc3ccc(NC(=O)Cc4cn(C)c5ccccc45)cc3CC(=O)N([C@H](C)CO)C[C@H]2C)cc1 | 65 | n | n
C[C@@H]1CCCCO[C@@H](CN(C)Cc2ccc(C(F)(F)F)cc2)[C@@H](C)CN([C@H](C)CO)C(=O)c2cc(NS(=O)(=O)c3ccc(F)cc3)ccc2O1 | 64.2 | n | n
C[C@H](CO)N1C[C@H](C)[C@H](CN(C)Cc2ccc(C(F)(F)F)cc2)Oc2c(NC(=O)CCCCCC(=O)Nc3ccccc3N)cccc2C1=O | 73 | n | n
